# Bioassay records deposited in PubChem BioAssay by several laboratories.
# Most compounds without a hit are left out; they make up all but 2.2% or so of the library.
# HTR2A ag – mouse HTR2A agonism via beta-arrestin recruitment | 360,000 tested, 0.66% active | AID 624169 | CHO-K1 mHTR2A beta-arrestin complementation, luminescence; percent of 30 µM serotonin response | P35363 | activation, % at 7.6 µM;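 active = activation above a run cutoff, the mean activation of all tested compounds plus 3 SD, cut at about 14% in these data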;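 note: 0% = plate median of compound wells and 100% = 30 µM serotonin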
# Target sequence (P35363 whole entry, looked up): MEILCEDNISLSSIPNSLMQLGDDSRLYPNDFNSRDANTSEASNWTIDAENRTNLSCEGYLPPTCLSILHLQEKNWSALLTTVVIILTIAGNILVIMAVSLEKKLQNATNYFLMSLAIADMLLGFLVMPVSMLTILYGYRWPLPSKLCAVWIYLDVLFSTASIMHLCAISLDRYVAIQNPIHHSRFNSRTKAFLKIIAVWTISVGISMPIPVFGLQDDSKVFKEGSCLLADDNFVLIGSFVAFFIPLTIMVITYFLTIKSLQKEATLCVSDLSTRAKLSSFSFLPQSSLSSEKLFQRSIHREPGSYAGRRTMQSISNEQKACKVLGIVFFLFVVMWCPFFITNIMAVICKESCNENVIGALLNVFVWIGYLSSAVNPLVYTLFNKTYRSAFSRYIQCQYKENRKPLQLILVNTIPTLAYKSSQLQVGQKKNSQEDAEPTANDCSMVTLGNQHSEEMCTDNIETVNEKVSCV
# CCR6 antag – blocks CCL20-driven beta-arrestin recruitment at human CCR6 | inhibition, % at 20 µM | CHO-K1 CCR6 PathHunter beta-arrestin, luminescence, CCL20-stimulated | 340,000 tested, 0.49% active | P51684;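 active = compounds whose inhibition of the agonist-driven luminescence signal at 20 µM reaches about 50%, limit read from the data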;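 note: cells stimulated with CCL20 at 14 nM final; plate controls were DMSO with CCL20 for no effect and DMSO without agonist for full effect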
# EBI2 antag – antagonists of human EBI2 receptor; P32249; EBI2 beta-arrestin recruitment, luminescence, 7a,25-OHC stimulated; inhibition, % at 5 µM; 360,000 tested, 0.81% active; in the data active = inhibition above about 38%;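 note: enzyme fragment complementation signal reports receptor beta-arrestin coupling in cells; 0% = agonist plus DMSO wells and 100% = wells without agonist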
# APJ ag – activates the human apelin receptor APJ; P35414; 330,000 tested, 0.11% active; activation, % at 20 µM; AID 2520; CHO-K1 APJ PathHunter beta-arrestin, luminescence; 0% DMSO wells, 100% apelin;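 active = activation more than six SD over the plate average, tested at 20 µM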;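 note: 0% = DMSO alone and 100% = apelin-13 at 10 nM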
#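 Assay system – PathHunter CHO-K1 APJ (AGTRL-1) beta-arrestin reporter cells · Compound – one dose, 20 µM compound, 1% DMSO · Timing – compound 90 min 25 °C, reagent 1 h · Measured by – luminescence from split beta-galactosidase complementation, Galacton Star/Emerald II substrate · Measure – beta-arrestin recruitment to APJ as agonist activity, luminescent signal · Benchmarks – DMSO vs Apelin-13 10 nM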
# CXCR6 block – inhibitors of human CXCR6 receptor; O00574; CHO-K1 PathHunter CXCR6 beta-arrestin, luminescence; inhibition, % at 20 µM; 360,000 tested, 0.36% active; in the data active = inhibition above about 34%, passing the limit was not always enough;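 note: antagonist mode with CXCL16 agonist at 10 nM final; 0% = 10 nM CXCL16 with DMSO and 100% = unstimulated wells without agonist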
# APJ antag – antagonists of human APJ apelin receptor; 330,000 tested, 0.32% active; inhibition, % at 20 µM; CHO-K1 APJ beta-arrestin complementation, luminescence; P35414;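 active = inhibition above about 40% at 20 µM, limit read from the data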;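 note: cells challenged with 10 nM apelin-13 agonist together with compound; plate controls were apelin-13 plus DMSO wells for no effect and DMSO wells lacking apelin-13 for full effect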
# * hit, by the source's call; · = not tested or not shown; ! = not active in a repeat.
SMILES,HTR2A ag,CCR6 antag,EBI2 antag,APJ ag,CXCR6 block,APJ antag
Cc1nc2c(-c3ccc(Cl)cc3)c(C)[nH]n2c(=O)c1Cc1ccccc1,4.9,47.4,-20.0,1.1,43.1*,-4.5
C[N+](C)(CC#Cc1ccccc1)CC(=O)c1ccc(Cl)cc1,-1.1,20.5,-3.4,-8.0,7.7,42.1*
O=c1[nH]c(C2CCN(S(=O)(=O)c3ccccc3F)CC2)nc2c1nnn2Cc1ccc2c(c1)OCCO2,-2.7,8.7,7.3,4.7,0.0,4.4
O=C(c1ccncc1)c1ccc(NS(=O)(=O)c2ccc(Br)s2)cc1,-8.7,8.1,2.9,0.7,-0.4,8.3
CCCCCNC(=O)C(c1ccncc1)n1c(=O)c(-c2cc3ccccc3[nH]2)nc2ccccc21 (centres undefined),-0.6,·,-3.5,·,·,·
CC(C)C[C@H](N)c1nnc(SCC(=O)Nc2ccc(Br)cc2)o1,3.6,5.2,4.2,0.0,-0.6,10.3
CCC(c1nnnn1Cc1ccccc1)N1CCN(C/C=C/c2ccccc2)CC1 (centres undefined),4.0,·,30.1,·,0.1,·
CCOP(=O)(OCC)C(C#N)=C1SCN(c2ccc(Cl)cc2)CS1,2.0,81.8*,1.9,-0.9,28.1,20.5
COc1ccc(CN2CN(c3ccc(Cl)cc3)C(=O)N(n3cnnc3)C2)cc1,3.8,-16.0,-3.9,-5.0,44.3*,24.3
COc1ccccc1-c1cc(C(F)(F)F)nc(S(=O)(=O)CCCC(=O)NCc2ccc(F)cc2)n1,4.6,23.5,8.7,-0.1,40.5*,8.3
CC(C)NC(=O)c1cc(C2CCCCN2C(=O)c2ccc(C#N)cc2)on1 (centres undefined),-4.0,·,-1.7,·,-5.3,·
COc1ccc2cc(/C=C/C(=O)N3CCN(CC(=O)N4CCCCCC4)CC3)ccc2c1,-2.1,0.2,60.5*,1.6,-1.9,0.6
CC1CCN(C(=O)c2cc3ccccc3c(=O)o2)CC1,-1.9,6.9,-2.5,0.3,-1.8,9.7
COc1ccccc1CNCC(O)(c1ccc(F)cc1)c1ccc(F)cc1,-10.0,14.3,5.9,-2.2,-5.6,16.6
Oc1ccc(CN2CCCCC2)c2cccnc12,-0.3,15.8,22.1,-0.2,1.4,-6.8
O=S(=O)(NCC[C@@H]1CC[C@H](NS(=O)(=O)c2cccc(F)c2)[C@@H](CO)O1)c1cccc(F)c1,7.3,·,-8.5,·,·,·
CC1=NN(c2nc(N)nc(/C(C#N)=C/c3ccc([N+](=O)[O-])o3)n2)C(C)(C)C1,9.4,53.0*,29.3,·,26.6,·
CC(=NNC(=S)N1CCCCCC1)c1cccc2cccnc12,-2.6,90.6*,-9.0,·,35.5,·
O=C(CC[C@H]1O[C@@H](n2cnc3c(NC(=O)c4ccccc4)ncnc32)[C@H](O)[C@@H]1O)NCC1CCN(Cc2ccccc2)CC1,1.6,·,-0.3,·,-10.0,·
O=C(/C=C/c1ccc2c(c1)OCO2)N1CCCCC1,-0.2,8.3,21.1,-2.2,-3.6,11.6
O=C1Nc2ccccc2C1=Nc1ccc(-c2nnc3n2CCCCC3)cc1,0.6,61.8*!,14.4,-4.5,4.3,-14.5
CN(C)c1c([N+](=O)[O-])cc(N2C(=O)C=CC2=O)cc1[N+](=O)[O-],-3.5,·,3.2,·,75.1*,·
COc1cccc(C(O)c2ncc(-c3cccc(C(F)(F)F)c3)[nH]2)c1 (centres undefined),-1.4,·,3.8,·,-12.0,·
Cc1ccc(-n2sc3ccccc3c2=O)cc1,5.7,51.5*,10.4,0.6,-0.4,-33.0
CCN(CC)c1ccc(/C=C2\C(=O)c3ccc(C(=O)O)cc3C2=O)cc1,-1.3,74.0*,24.1,·,49.2*,·
CCSC1=NC(C)(C)C=C(/C=C/c2ccc(Cl)cc2Cl)N1,4.2,66.4*,12.9,-8.1,19.6,12.3
COc1ccccc1Cc1c(C2CCCCC2)nc2cc(C)c(Br)c(C)n12,-2.5,·,-3.9,·,0.9,·
CCCCNC(=O)C1(C)CCCCCN1Cc1cccc2c(OC)cc(C(=O)OCC)cc12 (centres undefined),-5.4,·,3.4,·,21.4,·
C/C(CCC(C)C)=N\Nc1cc(C)c2ccccc2n1,-3.1,55.7*,-1.5,0.3,35.3,42.8*
